# CSC inhib = cancer stem cell viability inhibitors, primary screen, luminescence; 300,000 tested, 1.1% active; AID 2717, 2010; cancer stem cell-like cells viability; inhibition, % at 7.5 µM; in the data active = inhibition above about 75%; inconclusive = no clear call, values can overlap the other calls; tested in HMLE shEcad cells
# Mdm2 MdmX PPI = inhibitors of human Mdm2-MdmX association, primary screen, cell-based, luminescence, split luciferase, SaOS-2, uHTS; Protein Mdm4 (Homo sapiens) + E3 ubiquitin-protein ligase Mdm2 (Homo sapiens), …; SaOS-2 split-luciferase Mdm2/MdmX complementation; inhibition, % at 8 µM; 330,000 tested, 3% active; AID 485346, 2010;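 active = inhibition of at least 50% at 8 µM in the primary screen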
# Target sequence (O15151 whole entry, looked up): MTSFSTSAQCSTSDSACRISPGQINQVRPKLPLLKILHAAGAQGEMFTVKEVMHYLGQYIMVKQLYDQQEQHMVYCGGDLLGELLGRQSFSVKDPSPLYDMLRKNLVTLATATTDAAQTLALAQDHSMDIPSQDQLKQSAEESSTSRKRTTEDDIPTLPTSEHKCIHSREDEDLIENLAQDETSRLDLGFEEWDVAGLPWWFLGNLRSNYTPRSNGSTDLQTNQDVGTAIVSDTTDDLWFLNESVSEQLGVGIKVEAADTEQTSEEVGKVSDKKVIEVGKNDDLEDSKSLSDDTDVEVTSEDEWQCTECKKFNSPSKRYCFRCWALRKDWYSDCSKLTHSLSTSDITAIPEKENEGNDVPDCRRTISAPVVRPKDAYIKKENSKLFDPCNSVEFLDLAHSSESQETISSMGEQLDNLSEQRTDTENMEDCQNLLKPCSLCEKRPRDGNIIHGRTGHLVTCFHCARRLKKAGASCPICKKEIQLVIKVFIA
# Target sequence (Q00987 whole entry, looked up): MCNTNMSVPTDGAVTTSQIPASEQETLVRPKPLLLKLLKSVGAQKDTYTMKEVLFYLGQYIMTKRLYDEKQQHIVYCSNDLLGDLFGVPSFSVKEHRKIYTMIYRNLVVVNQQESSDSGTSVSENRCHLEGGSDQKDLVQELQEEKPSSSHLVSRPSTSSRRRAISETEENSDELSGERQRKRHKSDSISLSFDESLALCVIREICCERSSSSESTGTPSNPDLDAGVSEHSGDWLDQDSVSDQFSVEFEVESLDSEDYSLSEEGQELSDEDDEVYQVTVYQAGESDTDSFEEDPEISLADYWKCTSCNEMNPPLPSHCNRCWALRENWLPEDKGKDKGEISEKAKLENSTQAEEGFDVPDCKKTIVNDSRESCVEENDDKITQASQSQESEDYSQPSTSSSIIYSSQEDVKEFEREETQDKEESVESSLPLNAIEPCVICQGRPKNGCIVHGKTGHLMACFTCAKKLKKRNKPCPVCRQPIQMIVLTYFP
# Beta apoptosis = inhibitors of cytokine-induced beta cell apoptosis, primary screen, luminescence; INS-1E cytokine-induced death, ATP luminescence, 48 h; percent of positive-control rescue, neutral wells zero; 300,000 tested, 0.8% active; protection from apoptosis, % (concentration not given with the values); AID 435005, 2010;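 active = Every replicate reaches about 75%, or at least half do and their mean reaches it too, limit read from the data; inconclusive = At least half of replicates reach the limit but their mean does not; inactive = Under half of replicates reach the limit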;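 note: 0% = cytokine-treated negative control wells and 100% = positive control rescue; higher means more ATP so stronger rescue from cytokine killing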
# SKKanGAS inh = S. pyogenes SKKanGAS growth inhibitors in kanamycin, primary screen, streptokinase expression inhibitor project, SKKanGAS strain, BacTiter-Glo luminescence | 6 h | inhibition, % at 7.5 µM | 300,000 tested, 1.3% active | AID 1662, 2009;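 active = mean replicate score, as percent of positive control median, at least 50; inconclusive = mean below 50 but one replicate at or above 50; inactive = mean and every replicate below 50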;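 note: strain carries kanamycin resistance gene driven by streptokinase promoter and grows in 40 µg/ml kanamycin; loss of luminescence reflects streptokinase promoter inhibition or plain growth inhibition; 0% = median of DMSO wells and 100% = positive control at its reference dose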
# T cruzi inh = inhibitors of intracellular T. cruzi growth, primary screen, luminescence, NIH3T3 host cells. inhibition, % (concentration not given with the values). T. cruzi beta-gal in NIH3T3, 90 h. AID 1885, 2009. 300,000 tested, 1.4% active;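 active = mean inhibition across valid replicates above about 55%, limit read from the data; inconclusive = mean below that limit but half or more replicates reach it; inactive = mean below it, under half of replicates reach it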;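 note: signal also drops with host cell toxicity which is not excluded here; 0% = plate median of DMSO wells and 100% = zero luminescence signal; higher percent means less beta-gal luminescence so fewer parasites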
#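 Incubation – ≥90 h infection period, 3 h prior cell attachment · System – NIH/3T3 fibroblasts plus reporter T. cruzi · Doses – compound pinned at 50 nL/well, DMSO · Read-out basis – percent inhibition of parasite-derived β-gal signal · Signal – luminescent β-galactosidase signal after 60 min lysis · Also added – 5000 T. cruzi trypomastigotes/well · Medium – Low-serum DMEM with 2% FBS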
# Calb FLC = C. albicans growth inhibition with fluconazole, primary screen, CaCi-2 strain, Alamar Blue fluorescence; C. albicans CaCi-2 (fluconazole-resistant clinical isolate) + fluconazole, 48 h; growth inhibition, % (concentration not given with the values); 300,000 tested, 0.57% active; AID 1979, 2009;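 active = growth inhibition above about 58% in most replicates, limit read from the data, passing the limit was not always enough; inconclusive = exactly half the replicates above a set limit; inactive = most replicates below a set limit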;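 note: all wells also contain fluconazole at 8 µg/ml as a sub-toxic cotreatment; 0% = median of DMSO wells and 100% = median of geldanamycin control wells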
# Mdm2-MdmX conf = Mdm2-MdmX complex disruptors, retested hits, confirmation, luminescence, single concentration. shares compounds with Mdm2 MdmX PPI. Mdm2-MdmX binding, luminescent assay. inhibition, % at 8 µM. 10,000 tested, 55% active; in the data active = inhibition above about 40%
# Full FLuc ctr = full-length luciferase signal inhibition, confirmation, counter-screen for Mdm2/MdmX interaction inhibitor project, cell-based, single concentration, SaOS-2. shares compounds with Mdm2 MdmX PPI. SaOS-2 full-length luciferase counterscreen, luminescence. inhibition, % at 8 µM. 6,200 tested, 77% active. AID 504607, 2011;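 active = mean inhibition at 8 µM reaching about 37%, which flags the compound as non-specific, limit read from the data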;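 note: p53-null SaOS-2 cells with luciferase driven by a doxycycline-inducible promoter; compound on cells about two nights before reading with doxycycline added after day one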
# * = called active by the depositor; ? = inconclusive; / = no result given. Sampled rows, rich in hits. Any-hit rate of the full collection: about 5.7%.
SMILES,CSC inhib,Mdm2 MdmX PPI,Beta apoptosis,SKKanGAS inh,T cruzi inh,Calb FLC,Mdm2-MdmX conf,Full FLuc ctr
O=C(Cc1ccccc1)NNS(=O)(=O)c1ccc(F)cc1,-10,14,-1,3,-25,2,/,/
Brc1ccc2ncnc(Nc3ccc(N4CCOCC4)cc3)c2c1,-3,62*,-9,2,62*,-30,66*,26
O=C(COC(=O)c1ncc(Cl)c(Cl)c1Cl)Nc1ccc(Cl)cn1,-5,19,-3,-9,-28,0,/,/
COc1ccc(Nc2nc(N)c([N+](=O)[O-])c(NCCO)n2)cc1,-10,18,1,1,-11,-7,/,/
COc1ccc(CN(CCC(c2ccccc2)c2ccc(OC(C)C)cc2)C(=O)CCl)cc1OC (configuration not stated),?,101*,9,-3,25,4,85*,55*
O=[N+]([O-])c1cc(C(F)(F)F)ccc1-n1nnc2ccccc21,9,64*,-10,2,-13,-4,10,/
Cc1ccc(C(=O)NCC(C)NC(=O)c2ccc(C)c(C)c2)cc1C (configuration not stated),/,10,/,-22,-2,2,/,/
C=CCC[C@H](Cc1ccc(F)cc1)C(=O)OC[C@@H](Cc1c[nH]c2ccccc12)NC(=O)[C@H](CC=C)CC(=O)N(CCO)Cc1ccccc1,92*,94*,-13,/,/,/,34,/
COC(=O)C(COC(=O)c1c(F)cccc1F)NC(=O)c1c(F)cccc1F (configuration not stated),1,-13,-12,0,-17,0,/,/
COc1cc(/C=C/c2ccc3cccc(O)c3n2)cc(Cl)c1OC,91*,100*,64,107*,35,-2,-35,/
O=C1N/C(=C/c2ccc(Br)s2)C(=O)N1c1ccccc1,-1,51*,-1,-6,-11,-19,26,/
Cc1cc(NC(=O)c2ccco2)sc1C,10,-57,17,/,/,/,/,/
CCOC(=O)N1c2ccccc2Sc2ccccc21,-1,14,3,14,-6,?,/,/
NC(=O)COC(=O)c1ccc(Cl)c(S(=O)(=O)N(Cc2ccccc2)c2ccc(Cl)cc2)c1,50,19,-6,6,-1,18,/,/
Cc1nnc(SCC(=O)NCC2CCCO2)n1Cc1ccccc1 (configuration not stated),/,-2,1,/,/,/,/,/
Cc1ccc(N(CC(=O)NCCc2ccc(F)cc2)S(=O)(=O)c2ccc(Cl)c([N+](=O)[O-])c2)c(C)c1,80*,100*,7,7,27,8,7,/
COc1ccc(/C=N/Nc2nnc(-c3ccccc3)c(=O)[nH]2)cc1,-16,76*,/,-6,-19,8,20,/
O=C(NCc1ccco1)c1cc2n(n1)C(C(F)(F)F)CC(c1ccc(Br)cc1)N2 (configuration not stated),11,8,27,10,2,?,/,/
CC(C(=O)NC1CCCc2ccccc21)N1C(=O)C2CCCCC2C1=O (configuration not stated),-3,4,0,/,/,/,/,/
Cc1ccc2[nH]c(=O)c3cc(C(=O)N(CCCOC(C)C)Cc4ccco4)sc3c2c1,9,69*,-1,17,28,9,25,/
O=C(c1ccc(S(=O)(=O)c2cccc(Cl)c2)c([N+](=O)[O-])c1)N1CCN(c2ccccn2)CC1,51,73*,-6,5,6,10,68*,58*
Cc1ccc(-c2csc3nc4c5ccccc5c(NCCCN5CCOCC5)nn4c(=O)c23)cc1,34,37,-5,5,27,-6,/,/
Cc1ccc(/C=N/Nc2ccnc3cc(Cl)ccc23)c(C)c1,/,100*,101*,95*,68*,-7,29,/
COc1ccc(NC(=O)CN2C(=O)NC(CC(C)C)C2=O)cc1S(=O)(=O)N1CCOCC1 (configuration not stated),-18,-3,-3,/,/,/,/,/
COc1ccc(Nc2oc(COc3ccc(OC)cc3)nc2C#N)cc1,16,63*,/,23,22,0,80*,59*
SMILES,CSC inhib,Mdm2 MdmX PPI,Beta apoptosis,SKKanGAS inh,T cruzi inh,Calb FLC,Mdm2-MdmX conf,Full FLuc ctr
COc1ccc2c(c1)c(C(C)=O)c(C)n2-c1ccc(C(C)=O)cc1,/,61*,/,-8,1,10,61*,40*
COc1ccc(-c2nnc(NC(=O)c3ccc4c(c3)OCCO4)o2)cc1,37,16,-1,-2,19,-1,/,/
CS(=O)(=O)c1cccc(NC(=O)C2CCCN2S(=O)(=O)c2ccc(F)cc2)c1 (configuration not stated),-10,10,-4,-1,-1,3,/,/
CC1c2cc3c(cc2CCN1C(=O)c1cccc(Cl)c1)OCCCO3 (configuration not stated),36,57*,6,1,6,-6,44*,62*
CCCc1cc(=O)[nH]c(SCC(=O)Nc2cc(S(=O)(=O)N3CCOCC3)ccc2Cl)n1,-7,9,-8,/,/,/,/,/
O=C1C=C(c2ccccc2)C[C@H](c2cccs2)[C@H]1n1nnc([N+](=O)[O-])n1,/,71*,52,17,49,0,57*,60*
COc1ccccc1CNC(=O)COC(=O)/C=C/c1ccc2c(c1)OCO2,-20,-23,-1,/,/,/,/,/
CC1(CCc2ccccc2)NC(=O)N(CC(=O)Nc2c(F)cccc2F)C1=O (configuration not stated),-18,8,0,/,/,/,/,/
CC(C)Nc1ncnc2ccc(Br)cc12,2,67*,29,3,-45,?,68*,25
CNC(=O)C(=O)NCCN1CCN(C(=O)c2ccc([N+](=O)[O-])cc2)CC1,-12,-4,-1,2,-18,-1,/,/
COc1ccc(C(=O)O/N=C(\N)c2ccc(Cl)cc2)cc1,-5,100*,4,-7,-1,-4,34,163*
Cc1cc(-n2c(SCC(=O)Nc3ccc(Br)cc3)nc3n[nH]c(C)c3c2=N)ccc1Cl,56,86*,33,8,7,23,43*,64*
O=C(/C=C/c1cccc([N+](=O)[O-])c1)n1cnc2ccccc21,/,100*,/,-1,1,-3,94*,25
COc1cc(-c2cc(C(=O)Nc3ccc(S(=O)(=O)NCc4ccco4)cc3)c3ccccc3n2)cc(OC)c1OC,17,63*,11,37,56*,-2,77*,50*
Cc1ccc(-c2cc(C(F)F)n3ncc(C(=O)Nc4c(C)nn(Cc5ccccc5Cl)c4C)c3n2)cc1,-10,78*,20,45,4,4,28,/
COCCCNC(=O)C[C@H]1C[C@H](C(=O)N2CCCCC2)[C@@]2(C)c3[nH]c4cc(-c5ccco5)ccc4c3CCN2C1=O,/,16,/,/,/,/,/,/

# Assay outcomes as filed in PubChem.
